Measurements from ChEMBL document CHEMBL3046880, “Syntheses and herbicidal activities of novel triazolinone derivatives” (J Agric Food Chem, 2008).

Experiments:
Echinochloa crus-galli [1] = experiment: Herbicidal activity against Echinochloa crus-galli (barnyard grass) assessed as growth inhibition at 150 g of active ingredient/ha administered using post-emergence treatment measured 15 days post treatment protocol under greenhouse conditions; type: functional
Method in brief: (§1)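 Test agents were formulated as 100 g/L emulsified concentrates (DMF solvent, TW-80 emulsifier), diluted with water and sprayed postemergence on pot-grown weeds. Seeds were sown 1-3 cm deep in clay soil (pH 6.5, 1.6% organic matter, 37.3% clay, CEC […]) and grown at 15–30 °C in a greenhouse. Dicots were treated at the two-leaf stage. Untreated and DMF-treated plants served as controls. Activity was scored visually 15 days after treatment.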

Eclipta prostrata [2] = experiment: Herbicidal activity against Eclipta prostrata assessed as growth inhibition at 37.5 g of active ingredient/ha administered using post-emergence treatment measured 15 days post treatment protocol under greenhouse conditions; type: functional; method in brief: as §1
Amaranthus retroflexus [3] = experiment: Herbicidal activity against Amaranthus retroflexus assessed as growth inhibition at 37.5 g of active ingredient/ha administered using post-emergence treatment measured 15 days post treatment protocol under greenhouse conditions; type: functional; method in brief: as §1
Echinochloa crus-galli [4] = experiment: Herbicidal activity against Echinochloa crus-galli (barnyard grass) assessed as growth inhibition at 75 g of active ingredient/ha administered using post-emergence treatment measured 15 days post treatment protocol under greenhouse conditions; type: functional; method in brief: as §1
Chenopodium album [5] = experiment: Herbicidal activity against Chenopodium album assessed as growth inhibition at 37.5 g of active ingredient/ha administered using post-emergence treatment measured 15 days post treatment protocol under greenhouse conditions; type: functional; method in brief: as §1
Digitaria sanguinalis [6] = experiment: Herbicidal activity against Digitaria sanguinalis (hairy crabgrass) assessed as growth inhibition at 75 g of active ingredient/ha administered using post-emergence treatment measured 15 days post treatment protocol under greenhouse conditions; type: functional; method in brief: as §1
Senna tora [7] = experiment: Herbicidal activity against Senna tora assessed as growth inhibition at 37.5 g of active ingredient/ha administered using post-emergence treatment measured 15 days post treatment protocol under greenhouse conditions; type: functional; method in brief: as §1
Triticum aestivum [8] = experiment: Phytotoxicity against Triticum aestivum (wheat) plant assessed as growth inhibition at 300 g of active ingredient/ha administered using post-emergence treatment measured 30 days post treatment protocol under greenhouse conditions; type: organism-based; conditions: in vivo, other, 720 h
Method in brief: (§2)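 Compounds were formulated as 100 g/L emulsified concentrates in DMF with TW-80 as emulsifier, then diluted with water to the required concentration. They were applied postemergence to pot-grown plants in a greenhouse. The soil was clay, pH 6.5, with 1.6% organic matter, 37.3% clay particles and CEC 12.1 mol/kg. Sulfentrazone served as the reference control.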

Triticum aestivum [9] = experiment: Phytotoxicity against Triticum aestivum (wheat) plant assessed as growth inhibition at 450 g of active ingredient/ha administered using post-emergence treatment measured 30 days post treatment protocol under greenhouse conditions; type: organism-based; conditions: in vivo, other, 720 h; method in brief: as §2
Cerastium arvense [10] = experiment: Herbicidal activity against Cerastium arvense assessed as growth inhibition at 150 g of active ingredient/ha administered using post-emergence treatment measured 15 days post treatment protocol under greenhouse conditions; type: functional; method in brief: as §1
Gossypium hirsutum [11] = experiment: Phytotoxicity against Gossypium hirsutum (cotton) plant assessed as growth inhibition at 150 g of active ingredient/ha administered using post-emergence treatment measured 30 days post treatment protocol under greenhouse conditions; type: organism-based; conditions: in vivo, other, 720 h; method in brief: as §2
Cerastium arvense [12] = experiment: Herbicidal activity against Cerastium arvense assessed as growth inhibition at 75 g of active ingredient/ha administered using post-emergence treatment measured 15 days post treatment protocol under greenhouse conditions; type: functional; method in brief: as §1
Senna tora [13] = experiment: Herbicidal activity against Senna tora assessed as growth inhibition at 150 g of active ingredient/ha administered using post-emergence treatment measured 15 days post treatment protocol under greenhouse conditions; type: functional; method in brief: as §1
Brassica napus [14] = experiment: Phytotoxicity against Brassica napus (oilseed rape) assessed as growth inhibition at 450 g of active ingredient/ha administered using post-emergence treatment measured 30 days post treatment protocol under greenhouse conditions; type: organism-based; conditions: in vivo, other, 720 h; method in brief: as §2
Zea mays [15] = experiment: Phytotoxicity against Zea mays (maize) plant assessed as growth inhibition at 150 g of active ingredient/ha administered using post-emergence treatment measured 30 days post treatment protocol under greenhouse conditions; type: organism-based; conditions: in vivo, other, 720 h; method in brief: as §2
Eclipta prostrata [16] = experiment: Herbicidal activity against Eclipta prostrata assessed as growth inhibition at 75 g of active ingredient/ha administered using post-emergence treatment measured 15 days post treatment protocol under greenhouse conditions; type: functional; method in brief: as §1
[17] = Phytotoxicity against Gossypium hirsutum (cotton) plant assessed as growth inhibition at 75 g of active ingredient/ha administered using post-emergence treatment measured 30 days post treatment protocol under greenhouse conditions; type: organism-based; conditions: in vivo, read-out: GI; method in brief: as §2
Gossypium hirsutum [18] = experiment: Phytotoxicity against Gossypium hirsutum (cotton) plant assessed as growth inhibition at 300 g of active ingredient/ha administered using post-emergence treatment measured 30 days post treatment protocol under greenhouse conditions; type: organism-based; conditions: in vivo, other, 720 h; method in brief: as §2
[19] = Phytotoxicity against Oryza sativa (rice) plant assessed as growth inhibition at 75 g of active ingredient/ha administered using post-emergence treatment measured 30 days post treatment protocol under greenhouse conditions; type: organism-based; conditions: in vivo, read-out: GI; method in brief: as §2
Setaria viridis [20] = experiment: Herbicidal activity against Setaria viridis (green foxtail) assessed as growth inhibition at 75 g of active ingredient/ha administered using post-emergence treatment measured 15 days post treatment protocol under greenhouse conditions; type: functional; method in brief: as §1
Zea mays [21] = experiment: Phytotoxicity against Zea mays (maize) plant assessed as growth inhibition at 450 g of active ingredient/ha administered using post-emergence treatment measured 30 days post treatment protocol under greenhouse conditions; type: organism-based; conditions: in vivo, other, 720 h; method in brief: as §2
[22] = Phytotoxicity against Oryza sativa (rice) plant assessed as growth inhibition at 450 g of active ingredient/ha administered using post-emergence treatment measured 30 days post treatment protocol under greenhouse conditions; type: organism-based; conditions: in vivo, read-out: GI; method in brief: as §2
Amaranthus retroflexus [23] = experiment: Herbicidal activity against Amaranthus retroflexus assessed as growth inhibition at 75 g of active ingredient/ha administered using post-emergence treatment measured 15 days post treatment protocol under greenhouse conditions; type: functional; method in brief: as §1
Digitaria sanguinalis [24] = experiment: Herbicidal activity against Digitaria sanguinalis (hairy crabgrass) assessed as growth inhibition at 150 g of active ingredient/ha administered using post-emergence treatment measured 15 days post treatment protocol under greenhouse conditions; type: functional; method in brief: as §1
Setaria viridis [25] = experiment: Herbicidal activity against Setaria viridis (green foxtail) assessed as growth inhibition at 37.5 g of active ingredient/ha administered using post-emergence treatment measured 15 days post treatment protocol under greenhouse conditions; type: functional; method in brief: as §1
[26] = Phytotoxicity against Triticum aestivum (wheat) plant assessed as growth inhibition at 75 g of active ingredient/ha administered using post-emergence treatment measured 30 days post treatment protocol under greenhouse conditions; type: organism-based; conditions: in vivo, read-out: GI; method in brief: as §2
Chenopodium album [27] = experiment: Herbicidal activity against Chenopodium album assessed as growth inhibition at 75 g of active ingredient/ha administered using post-emergence treatment measured 15 days post treatment protocol under greenhouse conditions; type: functional; method in brief: as §1
[28] = Phytotoxicity against Brassica napus (oilseed rape) assessed as growth inhibition at 75 g of active ingredient/ha administered using post-emergence treatment measured 30 days post treatment protocol under greenhouse conditions; type: organism-based; conditions: in vivo, read-out: GI; method in brief: as §2
Brassica napus [29] = experiment: Phytotoxicity against Brassica napus (oilseed rape) assessed as growth inhibition at 300 g of active ingredient/ha administered using post-emergence treatment measured 30 days post treatment protocol under greenhouse conditions; type: organism-based; conditions: in vivo, other, 720 h; method in brief: as §2
[30] = Phytotoxicity against Oryza sativa (rice) plant assessed as growth inhibition at 150 g of active ingredient/ha administered using post-emergence treatment measured 30 days post treatment protocol under greenhouse conditions; type: organism-based; conditions: in vivo, read-out: GI; method in brief: as §2
[31] = Phytotoxicity against Oryza sativa (rice) plant assessed as growth inhibition at 300 g of active ingredient/ha administered using post-emergence treatment measured 30 days post treatment protocol under greenhouse conditions; type: organism-based; conditions: in vivo, read-out: GI; method in brief: as §2

For CCS(=O)(=O)Nc1cc(-n2nc(C)n(Cc3ccccc3/C(=N\OC)C(=O)OC)c2=O)c(F)cc1Cl, the “growth inhibition (GI)” value (Echinochloa crus-galli [1]) was 50%, the “growth inhibition (GI)” value (Eclipta prostrata [2]) was greater than 80% and the “growth inhibition (GI)” value (Amaranthus retroflexus [3]) was greater than 80%. The “growth inhibition (GI)” value (Echinochloa crus-galli [4]) was 50%, the “growth inhibition (GI)” value (Chenopodium album [5]) was 50% and the “growth inhibition (GI)” value (Digitaria sanguinalis [6]) was 50%. For the same molecule, the “growth inhibition (GI)” value (Senna tora [7]) was 50%, the Activity (Triticum aestivum [8]) was “Toxic” and the Activity (Triticum aestivum [9]) was “Toxic”. For the same molecule, the “growth inhibition (GI)” value (Cerastium arvense [10]) was 100%, the Activity (Gossypium hirsutum [11]) was “Toxic” and the “growth inhibition (GI)” value (Cerastium arvense [12]) was 100%. For the same molecule, the “growth inhibition (GI)” value (Senna tora [13]) was 100%, the Activity (Brassica napus [14]) was “Toxic” and the Activity (Zea mays [15]) was “Toxic”. For the same molecule, the “growth inhibition (GI)” value (Eclipta prostrata [16]) was greater than 80%, the inhibition at 720 h [17] was 60% and the Activity (Gossypium hirsutum [18]) was “Toxic”. The inhibition at 720 h [19] was 0%, the “growth inhibition (GI)” value (Setaria viridis [20]) was less than 50% and the Activity (Zea mays [21]) was “Toxic”. The inhibition at 720 h [22] was 10%, the “growth inhibition (GI)” value (Amaranthus retroflexus [23]) was greater than 80% and the “growth inhibition (GI)” value (Digitaria sanguinalis [24]) was 50%. For the same molecule, the “growth inhibition (GI)” value (Setaria viridis [25]) was less than 50%, the inhibition at 720 h [26] was 40% and the “growth inhibition (GI)” value (Chenopodium album [27]) was greater than 80%. For the same molecule, the inhibition at 720 h [28] was 80%, the Activity (Brassica napus [29]) was “Toxic” and the inhibition at 720 h [30] was 0%. It also gave an inhibition at 720 h [31] of 0%.
